According to ChEMBL document CHEMBL4190227, “Syntheses, toxicities and anti-inflammation of H2S-donors based on non-steroidal anti-inflammatory drugs” (Eur J Med Chem, 2017):
Activity calls are given as the source filed them. The rule behind the calls is not given here.

Legend:
RAW264.7 [1] = test: Antiinflammatory activity in mouse RAW264.7 cells assessed as increase in IL10 levels at 10 to 100 uM measured after 24 hrs in absence of LPS by ELISA; assay type: functional, cell-based
Summary of the method: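 Macrophages exposed 24 h to 10, 50, 100 μM without LPS; lysates (RIPA, 12,000×g spin) normalised by BCA to 0.1 mg/mL protein; IL-10 measured by mouse-specific sandwich ELISA kit; four independent experiments, mean ± SD.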

HepG2 = test: Cytotoxicity against human HepG2 cells assessed as reduction in cell survival after 24 hrs by MTT assay; assay type: cell-based; conditions: HepG2, 24 h
RAW264.7 [2] = test: Inhibition of LPS-induced COX2 expression in mouse RAW264.7 cells at 100 uM incubated for 24 hrs post LPS induction by ELISA relative to control; assay type: functional; conditions: RAW264.7, 24 h, read-out: INH
Summary of the method: (§1)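 LPS (1 μg/mL) for 4 h, then compound at 10, 50, 100 μM for 24 h; cells lysed in RIPA, spun 12,000×g 10 min, protein normalised by BCA to 0.1 mg/mL; target (TNF-α, HO-1, IL-10 or COX-2) quantified by sandwich ELISA kit with mouse-specific polyclonal antibodies; four independent experiments.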

[3] = Drug degradation in phosphate buffer assessed as H2S release by measuring test compound half life at 40 uM measured every 5 mins in presence of TECP by UV-Vis spectrometry; assay type: physicochemical
Summary of the method: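 Sulfide release at 37.5 °C: donor (40 mM THF stock) added to pH 7.4 phosphate buffer with 1.0 mM TECP; aliquots taken every 5 min into methylene blue cocktail (zinc acetate, N,N-dimethyl-1,4-phenylenediamine, FeCl3 in HCl), A670 read 15 min later; H2S from Na2S calibration curve; concentration vs time curve; four independent experiments.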

[4] = (§2) Cytotoxicity against mouse RAW264.7 cells assessed as cell viability at 10 to 100 uM treated for 24 hrs post LPS induction by MTT assay; assay type: cell-based; conditions: RAW264.7 cells, read-out: Activity
Summary of the method: (§3)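 Macrophages in high-glucose DMEM + 10% heat-inactivated FBS, 2 mM glutamine, 37 °C, 5% CO2; exposed 24 h to 10, 50, 100 μM with or without LPS 1 μg/mL; MTT added 4 h, formazan dissolved in DMSO, A570, expressed as % of control; four independent experiments.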

RAW264.7 [5] = test: Antiinflammatory activity in mouse RAW264.7 cells assessed as increase in LPS-induced HO-1 expression at 100 uM incubated for 24 hrs post LPS induction by ELISA relative to contol; assay type: functional; summary of the method: as §1
RAW264.7 [6] = test: Antiinflammatory activity in mouse RAW264.7 cells assessed as increase in LPS-induced IL10 levels at 10 to 100 uM incubated for 24 hrs post LPS induction by ELISA; assay type: functional, cell-based; summary of the method: as §1
[7] = (§4) Cytotoxicity against mouse RAW264.7 cells assessed as cell viability at 10 to 100 uM treated for 24 hrs in absence of LPS by MTT assay; assay type: cell-based; conditions: RAW264.7 cells, read-out: Activity; summary of the method: as §3
RAW264.7 [8] = test: Antiinflammatory activity in mouse RAW264.7 cells assessed as reduction in LPS-induced TNFalpha levels incubated for 24 hrs post LPS induction by ELISA; assay type: functional, cell-based; summary of the method: as §1
[9] = biological target: T1, Nitric oxide synthase, inducible (Mus musculus) (UniProt P29477); test: Inhibition of iNOS in mouse RAW264.7 cells assessed as reduction in LPS-induced NO production administered for 24 hrs post LPS induction by Griess method; assay type: cell-based
T1 sequence (whole entry): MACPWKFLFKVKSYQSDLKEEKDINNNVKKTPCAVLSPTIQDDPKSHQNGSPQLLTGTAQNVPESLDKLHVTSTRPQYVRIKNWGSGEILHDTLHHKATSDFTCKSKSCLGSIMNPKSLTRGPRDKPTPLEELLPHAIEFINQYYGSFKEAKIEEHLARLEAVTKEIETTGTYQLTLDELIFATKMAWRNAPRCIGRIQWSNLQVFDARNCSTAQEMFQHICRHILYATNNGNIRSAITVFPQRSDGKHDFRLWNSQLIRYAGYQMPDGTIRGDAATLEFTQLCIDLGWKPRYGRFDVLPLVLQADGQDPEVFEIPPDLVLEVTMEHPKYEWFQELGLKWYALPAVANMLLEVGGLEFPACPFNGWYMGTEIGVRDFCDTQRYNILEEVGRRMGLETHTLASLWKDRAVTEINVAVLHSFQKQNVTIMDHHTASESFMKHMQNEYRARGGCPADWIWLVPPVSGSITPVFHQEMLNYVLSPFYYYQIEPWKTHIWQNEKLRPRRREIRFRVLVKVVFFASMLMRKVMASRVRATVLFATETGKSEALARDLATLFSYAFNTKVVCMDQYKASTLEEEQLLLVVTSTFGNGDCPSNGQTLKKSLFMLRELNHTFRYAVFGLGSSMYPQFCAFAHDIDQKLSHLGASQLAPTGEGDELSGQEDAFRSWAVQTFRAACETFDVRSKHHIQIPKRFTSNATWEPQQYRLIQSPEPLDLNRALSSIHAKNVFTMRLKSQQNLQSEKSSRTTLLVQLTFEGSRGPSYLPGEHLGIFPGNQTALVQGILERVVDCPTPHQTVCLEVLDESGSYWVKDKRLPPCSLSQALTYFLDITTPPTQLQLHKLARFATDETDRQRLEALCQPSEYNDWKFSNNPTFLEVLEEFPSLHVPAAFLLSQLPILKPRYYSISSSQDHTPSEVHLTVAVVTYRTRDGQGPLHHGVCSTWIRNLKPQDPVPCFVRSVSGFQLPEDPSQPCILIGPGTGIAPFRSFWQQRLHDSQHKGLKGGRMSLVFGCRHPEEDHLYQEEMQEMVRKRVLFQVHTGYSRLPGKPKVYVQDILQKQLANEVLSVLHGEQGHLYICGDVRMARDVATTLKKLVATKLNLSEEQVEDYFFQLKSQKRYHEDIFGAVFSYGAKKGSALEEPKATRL
Summary of the method: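 RAW264.7 cells stimulated with LPS 1 μg/mL for 4 h, then compound (10, 50, 100 μM) for 24 h; culture medium reacted with Griess reagents I and II, absorbance 570 nm; nitrite from sodium nitrite standard curve (0–100 μM in medium); four independent experiments, mean ± SD.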

RAW264.7 [10] = test: Antiinflammatory activity in mouse RAW264.7 cells assessed as LPS-induced TNFalpha levels at 100 uM incubated for 24 hrs post LPS induction by ELISA relative to control; assay type: functional; summary of the method: as §1
L02 = test: Cytotoxicity against human LO2 cells assessed as reduction in cell survival after 24 hrs by MTT assay; assay type: cell-based; conditions: L02, 24 h
RAW264.7 [11] = test: Antiinflammatory activity in mouse RAW264.7 cells assessed as increase in LPS-induced HO-1 expression incubated for 24 hrs post LPS induction by ELISA; assay type: functional, cell-based; summary of the method: as §1
RAW264.7 [12] = test: Inhibition of LPS-induced COX2 expression in mouse RAW264.7 cells at 10 to 100 uM incubated for 24 hrs post LPS induction by ELISA; assay type: functional, cell-based; summary of the method: as §1
RAW264.7 [13] = test: as §2; assay type: cell-based; conditions: raw264.7, 24 h, 100 µM; summary of the method: as §3
Danio rerio [14] = species: Danio rerio; test: Toxicity in AB zebrafish embryo assessed as reduction in hatching rate of embryos up to 5 uM measured at 48 hrs post fertilization by dissecting light microscopic analysis; assay type: organism-based; conditions: in vivo
Summary of the method: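 AB embryos exposed from 4 to 72 hpf to compound (0.5–20 μM) or DMF vehicle (1:1000), one embryo per well; hatch rate scored at 48 hpf; n=100 per group in three replicates; three independent experiments, mean ± SD.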

Danio rerio [15] = species: Danio rerio; test: Toxicity in AB zebrafish embryo assessed as rate of embryo malformation at 0.5 to 20 uM measured at 96 hrs post fertilization by stereoscopic dissecting light microscopic analysis relative to DMF; assay type: organism-based; conditions: in vivo
Summary of the method: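 AB embryos exposed from 4 hpf through 96 hpf to compound or DMF vehicle (1:1000); malformations scored at 96 hpf under stereoscopic dissecting microscope; 100 embryos per group in three replicates; three independent experiments, mean ± SD.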

RAW264.7 [16] = test: as §4; assay type: cell-based; conditions: raw264.7, 24 h, 100 µM; summary of the method: as §3
[17] = Drug degradation in phosphate buffer assessed as H2S release by measuring test compound half life at 40 uM measured every 5 mins in presence of L-cysteine by UV-Vis spectrometry; assay type: physicochemical
Summary of the method: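 Sulfide release at 37.5 °C: donor (40 mM THF stock) added to pH 7.4 phosphate buffer with 1.0 mM L-cysteine; aliquots taken every 5 min into zinc acetate/N,N-dimethyl-1,4-phenylenediamine/FeCl3 in HCl, A670 read 15 min later; H2S quantified against Na2S standard curve (5–150 μM); release curve plotted vs time; four independent experiments.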

Row | SMILES | IC50 (HepG2) [µM] | half-life at 40 µM [3] [min] | IC50 (L02) [µM] | also measured
1 | CC(C)Cc1ccc(C(C)C(=O)Oc2ccc(-c3cc(=S)ss3)cc2)cc1 (stereo not drawn) | 923 | 1.4 | 889 | Activity (RAW264.7 [1]): Active; inhibition at 100 µM (RAW264.7 [2]): 60%; viability at 24 h, up to 100 µM [4]: 70 to 110%; fold change (FC) (RAW264.7 [5]): >3; Activity (RAW264.7 [6]): Active; viability at 24 h, up to 100 µM [7]: 70 to 110%; Activity (RAW264.7 [8]): Dose-dependent effect; inhibition [9]: Dose-dependent effect; Activity (RAW264.7 [10]): 5 - 20%; Activity (RAW264.7 [11]): Dose-dependent effect
2 | COc1ccc2c(c1)c(CC(=O)Oc1ccc(-c3cc(=S)ss3)cc1)c(C)n2C(=O)c1ccc(Cl)cc1 | 3290 | 1.8 | 337 | Activity (RAW264.7 [1]): Active; inhibition (RAW264.7 [12]): Active; Activity (RAW264.7 [13]): Non-Toxic; Activity (Danio rerio [14]): Toxic; Activity (Danio rerio [15]): 2%; fold change (FC) (RAW264.7 [5]): <=2; Activity (RAW264.7 [6]): Active; Activity (RAW264.7 [16]): Non-Toxic; Activity (RAW264.7 [8]): Dose-dependent effect; inhibition [9]: Dose-dependent effect; Activity (RAW264.7 [10]): 5 - 20%; Activity (RAW264.7 [11]): Dose-dependent effect
3 | O=C(O)CCCCC1CCSS1 (stereo not drawn) [LIPOIC ACID, ALPHA] | – | – | – | half-life at 40 µM [17]: 118 min
4 | O=C(/C=C/c1ccccc1)Oc1ccc(-c2cc(=S)ss2)cc1 | 1080 | 1.9 | 536 | –
5 | COc1ccc2cc(C(C)C(=O)Oc3ccc(C(N)=S)cc3)ccc2c1 (stereo not drawn) [ATB-346] | 228 | 13.4 | 3610 | Activity (RAW264.7 [1]): Active; inhibition (RAW264.7 [12]): Active; viability at 24 h, up to 100 µM [4]: 70 to 110%; fold change (FC) (RAW264.7 [5]): <=2; Activity (RAW264.7 [6]): Active; viability at 24 h, up to 100 µM [7]: 70 to 110%; Activity (RAW264.7 [8]): Dose-dependent effect; inhibition [9]: Dose-dependent effect; Activity (RAW264.7 [11]): Dose-dependent effect
6 | CC(C(=O)Oc1ccc(-c2cc(=S)ss2)cc1)c1cccc(C(=O)c2ccccc2)c1 (stereo not drawn) | 1280 | 3.4 | 544 | –
7 | CC(C(=O)Oc1ccc(C(N)=S)cc1)c1cccc(C(=O)c2ccccc2)c1 (stereo not drawn) | 1070 | 9.8 | 1180 | –
8 | CC1=C(CC(=O)Oc2ccc(C(N)=S)cc2)c2cc(F)ccc2/C1=C\c1ccc([S+](C)[O-])cc1 (stereo not drawn) | 1080 | 3.1 | 1480 | –
9 | O=C(CCCCC1CCSS1)Oc1ccc2ccc(=O)oc2c1 (stereo not drawn) | 917 | – | 2540 | half-life at 40 µM [17]: 4.6 min
10 | NC(=S)c1ccc(OC(=O)c2ccccc2Cl)cc1 | 1060 | 7.1 | 1090 | –
11 | NC(=S)c1ccc(OC(=O)/C=C/c2ccccc2)cc1 | 410 | 4.4 | > 800 | –
12 | NC(=S)c1ccc(OC(=O)c2ccc(Cl)cc2)cc1 | 1060 | 14.4 | > 800 | –
13 | CC(C(=O)Oc1ccc(C(N)=S)cc1)c1ccc(-c2ccccc2)c(F)c1 (stereo not drawn) | 1680 | 3.3 | > 800 | –
14 | COc1ccc2cc(C(C)C(=O)Oc3ccc(-c4cc(=S)ss4)cc3)ccc2c1 (stereo not drawn) | 1120 | 3.1 | 1040 | –
15 | NC(=S)c1ccccc1 | – | 0.9 | – | –
16 | Oc1ccc(-c2cc(=S)ss2)cc1 | – | 3.9 | – | –
